Assay outcomes as filed in PubChem BioAssay.
CTSL1 counter: Fasciola hepatica cathepsin L1 inhibitors, primary screen, counter-screen for PFM18AAP inhibitor project, biochemical, QFRET, fluorogenic peptide substrate; 0.49% of 300,000 active; recombinant F. hepatica cathepsin L1, Z-Leu-Arg-MCA fluorescence; inhibition, % at 5.96 µM; AID 1906, 2009;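 active means inhibition above the mean of all tested compounds plus 3 SD, set per screening campaign, cut at about 17% in these data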;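 further: 0% = plate median of test compound wells and 100% = 1 µM Z-Phe-Ala-diazomethylketone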
NadD inh: inhibitors of S. aureus NadD, primary screen, biochemical, colorimetric, uHTS; Nicotinate-nucleotide adenylyltransferase NadD (Staphylococcus aureus N315); purified NadD enzyme, colorimetric absorbance read-out; inhibition, % at 20 µM; 0.78% of 360,000 active; in the data active means inhibition above about 26%
HCV core dimer: inhibitors of HCV core protein dimerization, primary screen, biochemical, TR-FRET, high-throughput. TR-FRET GST/Flag-core106 dimerization, 1536-well. inhibition, % at 5 µM. 0.33% of 300,000 active;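 active means inhibition above the mean of all tested compounds plus 3 SD, set per screening campaign, cut at about 45% in these data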
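System: GST/Flag-tagged HCV core106 proteins. Incubation: compound-protein-antibody incubation 4 h at 22.5 °C. Technique: HTRF with 340 nm excitation, 617/671 nm emission. Medium: KF-containing HEPES buffer, pH 7.45, DTT, CHAPS, BSA. Read-out: inhibition (%) from 671 over 617 nm ratio. Also added: Eu(K)-anti-GST 90 ng/mL plus XL665-anti-Flag 1 µg/mL.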
Myeloid diff MLP: induction of myeloid progenitor differentiation, primary screen, cell-based, flow cytometry, MLPCN library; ER-HoxA9 myeloid progenitors, lysozyme-GFP differentiation; calls only at 10 µM; 1% of 360,000 active;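 active means normalized GFP-positive differentiation at or above the plate's own cutoff, the solvent-only control mean plus 3 SD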;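 further: cells exposed to compound for four days before flow analysis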
PP5 primary: PP5 phosphatase inhibitors, primary screen, biochemical, fluorescence; Serine/threonine-protein phosphatase 5 (Homo sapiens), P53041; purified PP5c, OMFP substrate fluorescence; inhibition, % at 6.7 µM; 0.18% of 320,000 active; AID 1987, 2009;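 active means inhibition above the campaign's mean inhibition across all tested compounds plus 3 SD, cut at about 9.5% in these data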;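 further: 0% = DMSO only and 100% = 100 µM cantharidin control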
Target sequence (P53041 whole entry, looked up): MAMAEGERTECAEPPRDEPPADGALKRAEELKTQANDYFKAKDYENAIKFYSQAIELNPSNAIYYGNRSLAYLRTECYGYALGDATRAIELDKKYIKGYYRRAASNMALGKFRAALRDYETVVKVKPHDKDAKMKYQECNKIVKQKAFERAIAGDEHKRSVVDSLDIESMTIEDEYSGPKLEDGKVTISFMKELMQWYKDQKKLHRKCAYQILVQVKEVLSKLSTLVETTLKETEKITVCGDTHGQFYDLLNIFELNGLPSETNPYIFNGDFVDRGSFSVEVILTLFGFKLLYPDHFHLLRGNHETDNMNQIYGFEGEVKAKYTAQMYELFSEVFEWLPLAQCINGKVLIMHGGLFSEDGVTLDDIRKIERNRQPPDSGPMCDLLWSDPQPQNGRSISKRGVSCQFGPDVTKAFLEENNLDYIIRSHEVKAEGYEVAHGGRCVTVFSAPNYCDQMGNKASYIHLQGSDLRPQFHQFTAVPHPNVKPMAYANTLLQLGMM
PP1 inh: PP1-alpha phosphatase inhibitors, primary screen, counter-screen for PP5 inhibitor project, biochemical, fluorescence, OMFP substrate, single point; purified PP1alpha; inhibition, % at 6.7 µM; 0.9% of 320,000 active; AID 2235, 2010;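 active means inhibition above the mean inhibition of all tested compounds plus 3 SD, computed separately for each screening campaign, cut at about 15% in these data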
Active calls of the source: *. This is a sample that favours compounds with a hit; in the whole collection about 3.1% have one here.

Screening Clc1cccc(Cc2c(-c3ccccc3)nc3ccc(Cl)cn23)c1 returned NadD inh 2 and Myeloid diff MLP inactive.
Screening Cc1noc(C)c1COc1ccccc1C(=O)N(C)CC(=O)Nc1ccc(Cl)c(Cl)c1 returned CTSL1 counter 4, NadD inh -8, HCV core dimer -5, Myeloid diff MLP inactive, PP5 primary 2 and PP1 inh -2.
COC(=O)c1cccc(F)c1C(=O)c1cccc2ccccc12 was read as NadD inh -8 and Myeloid diff MLP inactive.
Screening CC1(CC(=O)N/N=C/c2cc3c(cc2Br)OCO3)OCCO1 returned CTSL1 counter 17*, NadD inh 4, HCV core dimer -8, Myeloid diff MLP inactive, PP5 primary -1 and PP1 inh -2.
`CCOc1ccc2nc(SCC(=O)N3c4ccccc4Sc4ccccc43)c(C#N)cc2c1` gave CTSL1 counter -3, NadD inh 28, HCV core dimer -105, Myeloid diff MLP active, PP5 primary -1 and PP1 inh 2.
Screening CCc1ccc(OC(=O)Cc2ccc(OC)c(S(=O)(=O)N3CCOCC3)c2)cc1 returned NadD inh -5, Myeloid diff MLP inactive, PP5 primary 1 and PP1 inh -2.
For Cc1ccc(NC(=O)Nc2ccccc2C(=O)NCc2ccccc2)cc1 the results were CTSL1 counter 10, NadD inh -9, HCV core dimer 6, Myeloid diff MLP inactive, PP5 primary 3 and PP1 inh 0.
For COc1ccc(CCNC(=O)Oc2ccccc2)cc1OC the results were CTSL1 counter 18*, NadD inh 0, HCV core dimer -1, Myeloid diff MLP inactive, PP5 primary 0 and PP1 inh 1.
COc1cc(CNc2ccc3[nH]c(=O)[nH]c3c2)ccc1OCc1ccccc1 was read as CTSL1 counter 5, NadD inh -1, HCV core dimer -29, Myeloid diff MLP inactive, PP5 primary 5 and PP1 inh -1.
`CC(C)c1cc(Nc2cccc(O)c2)cc(C(C)C)c1O` gave CTSL1 counter 0, HCV core dimer 53*, PP5 primary 4 and PP1 inh -1.
`COc1ccccc1C(=O)NCCC(=O)N1CCCCC1` gave CTSL1 counter 1, NadD inh 2, HCV core dimer 0, Myeloid diff MLP inactive, PP5 primary 0 and PP1 inh 0.
`CCOC1=C2[C@H](c3ccccc3)N(S(=O)(=O)c3ccc(C)cc3)C(C(C)(C)C)[C@H]2C(C#N)(C#N)C(C#N)(C#N)C1` (some centres undefined) gave NadD inh 34* and Myeloid diff MLP inconclusive.
`CCCN(CCC)S(=O)(=O)c1cccc(C(=O)Nc2ccc3c(c2)OCO3)c1` gave CTSL1 counter -11, NadD inh -18, HCV core dimer 5, Myeloid diff MLP inactive, PP5 primary 1 and PP1 inh 2.
Screening CCOc1cc(Br)cc(/C=C2\SC(=Nc3ccccc3)NC2=O)c1O returned CTSL1 counter -1, NadD inh 36*, HCV core dimer 10, Myeloid diff MLP inactive, PP5 primary 5 and PP1 inh 3.
`CN1CCc2c(sc(/N=C/c3ccco3)c2C(N)=O)C1` gave CTSL1 counter 7, NadD inh -1, HCV core dimer 4, Myeloid diff MLP inactive, PP5 primary -1 and PP1 inh -1.
For COC(=O)c1sc(N2C(=O)C(O)=C(C(=O)c3ccc(C)o3)C2c2ccco2)nc1C (centres undefined) the results were CTSL1 counter 7, NadD inh 0, HCV core dimer -6, Myeloid diff MLP inactive, PP5 primary 6 and PP1 inh 1.
COC[C@@H]1CCCN1c1ccc2c(c1)O[C@H](COCc1ccccc1)CN([C@@H](C)c1ccccc1)S2(=O)=O was read as NadD inh -1 and Myeloid diff MLP inactive.
Screening CC1(C)CC(=O)C(C2C3=C(CC(C)(C)CC3=O)Oc3ccccc32)=C(O)C1 (centres undefined) returned CTSL1 counter 17*, NadD inh 6, HCV core dimer -3, Myeloid diff MLP inactive, PP5 primary 1 and PP1 inh 1.
